# Test results published in ChEMBL document CHEMBL3526146, “In vitro and in vivo metabolism and pharmacokinetics of BMS-562086, a potent and orally bioavailable corticotropin-releasing factor-1 receptor antagonist” (Drug Metab Dispos, 2012).
# How the values were obtained:
# [1] = Drug metabolism in cynomolgus monkey liver microsomes at 100 uM after 1 hr in presence of NADPH; type: ADME, Macaca fascicularis
# Summary of the method: (§1)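 Mouse, rat, dog, monkey and human liver microsomes (1 mg/ml protein) were incubated with 100 µM compound in 100 mM phosphate buffer. Reactions were started with 1 mM NADPH and run 1 h at 37°C in duplicate. Controls lacked protein or NADPH, plus a 7-ethoxycoumarin (100 µM) positive control. Metabolites were identified by LC/MS/MS.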
# [2] = Detection of compound level in cynomolgus monkey liver microsomes treated with 100 uM of BMS-562086 after 1 hr by LC-MS/MS analysis
# [3] = test system: Liver microsome; experiment: Drug metabolism in dog liver microsomes assessed as DPH-124921 metabolite level at 100 uM after 1 hr in presence of NADPH; type: ADME, Canis lupus familiaris; summary of the method: as §1
# [4] = Detection of compound level in cynomolgus monkey cryopreserved hepatocytes treated with 25 uM of BMS-562086 after 3 hrs by LC-MS/MS analysis; type: ADME, cell-based, Macaca fascicularis, Hepatocyte
# Summary of the method: (§2)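 Mouse, rat, dog, monkey and human hepatocytes (trypan blue viability checked) at 1.0×10^6 cells/ml in Krebs-Henseleit buffer were incubated with 25 µM compound, in duplicate. Conditions were 37°C, 95/5 O2/CO2, orbital shaking, 3 h. 7-Ethoxycoumarin and 7-hydroxycoumarin (100 µM) served as positive controls, with a cell-free negative control. Reactions were quenched with ice-cold acetonitrile, then sonicated and centrifuged; supernatants were analysed by LC/MS/MS.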
# [5] = test system: Liver microsome; experiment: Drug metabolism in human liver microsomes assessed as DPH-123554 metabolite level at 100 uM after 1 hr in presence of NADPH; type: ADME
# Summary of the method: (§3)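 Liver microsomes (1 mg/ml protein) in 100 mM phosphate buffer with 100 µM test compound. Reaction started by adding NADPH (1 mM), then run at 37°C for 1 h in a shaking water bath, in duplicate. Controls lacked microsomal protein or NADPH; 7-ethoxycoumarin (100 µM) was the positive control. Metabolites identified by LC/MS/MS.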
# [6] = Drug metabolism in rat hepatocytes assessed as DPH-124921 metabolite level at 25 uM after 3 hrs by LC-MS/MS analysis; type: ADME, cell-based, Hepatocyte
# Summary of the method: (§4)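 Hepatocytes checked for viability by trypan blue exclusion, then diluted in Krebs-Henseleit buffer to 1.0 × 10^6 cells/ml. Incubated in duplicate with 25 µM compound at 37°C for 3 h on an orbital shaker (80 rpm) under 95/5 O2/CO2. Negative control had no cells. Stopped with ice-cold acetonitrile, sonicated, centrifuged; supernatant analysed by LC/MS/MS.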
# [7] = test system: Liver microsome; experiment: Detection of compound level in rat liver microsomes treated with 100 uM of BMS-562086 after 1 hr by LC-MS/MS analysis
# [8] = Drug metabolism in cynomolgus monkey liver microsomes assessed as DPH-123554 metabolite level at 100 uM after 1 hr in presence of NADPH; type: ADME, Macaca fascicularis; summary of the method: as §1
# [9] = Drug metabolism in mouse hepatocytes assessed as DPH-123554 metabolite level at 25 uM after 3 hrs by LC-MS/MS analysis; type: ADME, cell-based, Hepatocyte; summary of the method: as §4
# [10] = Drug metabolism in mouse liver microsomes assessed as BMS-572273 metabolite level at 100 uM after 1 hr in presence of NADPH; type: ADME; summary of the method: as §3
# [11] = test system: Liver microsome; experiment: Drug metabolism in dog liver microsomes at 100 uM after 1 hr in presence of NADPH; type: ADME, Canis lupus familiaris; summary of the method: as §3
# [12] = Drug metabolism in cynomolgus monkey liver microsomes assessed as BMS-572273 metabolite level at 100 uM after 1 hr in presence of NADPH; type: ADME, Macaca fascicularis; summary of the method: as §1
# [13] = Drug metabolism in mouse liver microsomes at 100 uM after 1 hr in presence of NADPH; type: ADME; summary of the method: as §3
# [14] = test system: Liver microsome; experiment: Drug metabolism in human liver microsomes assessed as BMS-572273 metabolite level at 100 uM after 1 hr in presence of NADPH; type: ADME; summary of the method: as §3
# [15] = Detection of compound level in mouse liver microsomes treated with BMS-562086 by LC-MS/MS analysis
# [16] = test system: Hepatocyte; experiment: Detection of compound level in rat hepatocytes treated with 25 uM of BMS-562086 after 3 hrs by LC-MS/MS analysis; type: ADME, cell-based; summary of the method: as §2
# [17] = test system: Hepatocyte; experiment: Detection of compound level in human cryopreserved hepatocytes treated with 25 uM of BMS-562086 after 3 hrs by LC-MS/MS analysis; type: ADME, cell-based; summary of the method: as §2
# [18] = test system: Liver microsome; experiment: Drug metabolism in rat liver microsomes assessed as DPH-123554 metabolite level at 100 uM after 1 hr in presence of NADPH; type: ADME; summary of the method: as §3
# [19] = Drug metabolism in cynomolgus monkey cryopreserved hepatocytes assessed as BMS-572273 metabolite level at 25 uM after 3 hrs by LC-MS/MS analysis; type: ADME, cell-based, Macaca fascicularis, Hepatocyte; summary of the method: as §2
# [20] = test system: Liver microsome; experiment: Drug metabolism in beagle dog liver microsomes assessed as DPH-123554 metabolite level at 100 uM after 1 hr in presence of NADPH; type: ADME, Canis lupus familiaris; summary of the method: as §1
# [21] = test system: Liver microsome; experiment: Drug metabolism in rat liver microsomes assessed as DPH-124921 metabolite level at 100 uM after 1 hr in presence of NADPH; type: ADME; summary of the method: as §3
# [22] = Drug metabolism in mouse liver microsomes assessed as DPH-123554 metabolite level at 100 uM after 1 hr in presence of NADPH; type: ADME; summary of the method: as §3
# [23] = Drug metabolism in mouse liver microsomes assessed as DPH-124921 metabolite level at 100 uM after 1 hr in presence of NADPH; type: ADME; summary of the method: as §3
# [24] = Drug metabolism in rat hepatocytes at 25 uM after 3 hrs by LC-MS/MS analysis; type: ADME, cell-based, Hepatocyte; summary of the method: as §4
# [25] = Drug metabolism in human cryopreserved hepatocytes at 25 uM after 3 hrs by LC-MS/MS analysis; type: ADME, cell-based, Hepatocyte; summary of the method: as §4
# [26] = test system: Liver microsome; experiment: Detection of compound level in human liver microsomes treated with 100 uM of BMS-562086 after 1 hr by LC-MS/MS analysis
# [27] = test system: Liver microsome; experiment: Detection of compound level in beagle dog liver microsomes treated with 100 uM of BMS-562086 after 1 hr by LC-MS/MS analysis
# [28] = Drug metabolism in cynomolgus monkey cryopreserved hepatocytes assessed as DPH-124921 metabolite level at 25 uM after 3 hrs by LC-MS/MS analysis; type: ADME, cell-based, Macaca fascicularis, Hepatocyte; summary of the method: as §2
# [29] = Drug metabolism in beagle dog hepatocytes at 25 uM after 3 hrs by LC-MS/MS analysis; type: ADME, cell-based, Canis lupus familiaris, Hepatocyte; summary of the method: as §2
# [30] = Drug metabolism in mouse hepatocytes assessed as DPH-124921 metabolite level at 25 uM after 3 hrs by LC-MS/MS analysis; type: ADME, cell-based, Hepatocyte; summary of the method: as §4
# [31] = Drug metabolism in cynomolgus monkey cryopreserved hepatocytes assessed as DPH-123554 metabolite level at 25 uM after 3 hrs by LC-MS/MS analysis; type: ADME, cell-based, Macaca fascicularis, Hepatocyte; summary of the method: as §2
# [32] = Drug metabolism in mouse hepatocytes at 25 uM after 3 hrs by LC-MS/MS analysis; type: ADME, cell-based, Hepatocyte; summary of the method: as §4
# [33] = test system: Liver microsome; experiment: Drug metabolism in human liver microsomes at 100 uM after 1 hr in presence of NADPH; type: ADME; summary of the method: as §3
# [34] = Drug metabolism in human cryopreserved hepatocytes assessed as DPH-124921 metabolite level at 25 uM after 3 hrs by LC-MS/MS analysis; type: ADME, cell-based, Hepatocyte; summary of the method: as §4
Drug metabolism [1],Drug metabolism [2],Drug metabolism [3],Drug metabolism [4],Drug metabolism [5],Drug metabolism [6],Drug metabolism [7],Drug metabolism [8],Drug metabolism [9],Drug metabolism [10],Drug metabolism [11],Drug metabolism [12],Drug metabolism [13],Drug metabolism [14],Drug metabolism [15],Drug metabolism [16],Drug metabolism [17],Drug metabolism [18],Drug metabolism [19],Drug metabolism [20],SMILES,further results
metabolite_detected,metabolite_detected,metabolite_detected,metabolite_detected,metabolite_detected,metabolite_detected,metabolite_detected,metabolite_detected,metabolite_detected,metabolite_detected,metabolite_detected,metabolite_detected,metabolite_detected,metabolite_detected,metabolite_detected,metabolite_detected,metabolite_detected,metabolite_detected,metabolite_detected,metabolite_detected,COc1ccc(-c2c(C)nn3c(N)nc(C)nc23)c(C)n1,Drug metabolism [21]: metabolite_detected; Drug metabolism [22]: metabolite_detected; Drug metabolism [23]: metabolite_detected; Drug metabolism [24]: metabolite_detected; Drug metabolism [25]: metabolite_detected; Drug metabolism [26]: metabolite_detected; Drug metabolism [27]: metabolite_detected; Drug metabolism [28]: metabolite_detected; Drug metabolism [29]: metabolite_detected; Drug metabolism [30]: metabolite_detected; Drug metabolism [31]: metabolite_detected; Drug metabolism [32]: metabolite_detected; Drug metabolism [33]: metabolite_detected; Drug metabolism [34]: metabolite_detected
metabolite_detected,metabolite_detected,metabolite_detected,metabolite_detected,metabolite_detected,metabolite_detected,metabolite_detected,metabolite_detected,metabolite_detected,metabolite_detected,metabolite_detected,metabolite_detected,metabolite_detected,metabolite_detected,metabolite_detected,metabolite_detected,metabolite_detected,metabolite_detected,metabolite_detected,metabolite_detected,COc1ccc(-c2c(C)nn3c(O)nc(C)nc23)c(C)n1,Drug metabolism [21]: metabolite_detected; Drug metabolism [22]: metabolite_detected; Drug metabolism [23]: metabolite_detected; Drug metabolism [24]: metabolite_detected; Drug metabolism [25]: metabolite_detected; Drug metabolism [26]: metabolite_detected; Drug metabolism [27]: metabolite_detected; Drug metabolism [28]: metabolite_detected; Drug metabolism [29]: metabolite_detected; Drug metabolism [30]: metabolite_detected; Drug metabolism [31]: metabolite_detected; Drug metabolism [32]: metabolite_detected; Drug metabolism [33]: metabolite_detected; Drug metabolism [34]: metabolite_detected
metabolite_detected,metabolite_detected,metabolite_detected,metabolite_detected,metabolite_detected,metabolite_detected,metabolite_detected,metabolite_detected,metabolite_detected,metabolite_detected,metabolite_detected,metabolite_detected,metabolite_detected,metabolite_detected,metabolite_detected,metabolite_detected,metabolite_detected,metabolite_detected,metabolite_detected,metabolite_detected,CC[C@@H](C)Nc1nc(C)nc2c(-c3ccc(O)nc3C)c(C)nn12,Drug metabolism [21]: metabolite_detected; Drug metabolism [22]: metabolite_detected; Drug metabolism [23]: metabolite_detected; Drug metabolism [24]: metabolite_detected; Drug metabolism [25]: metabolite_detected; Drug metabolism [26]: metabolite_detected; Drug metabolism [27]: metabolite_detected; Drug metabolism [28]: metabolite_detected; Drug metabolism [29]: metabolite_detected; Drug metabolism [30]: metabolite_detected; Drug metabolism [31]: metabolite_detected; Drug metabolism [32]: metabolite_detected; Drug metabolism [33]: metabolite_detected; Drug metabolism [34]: metabolite_detected
